# Screening data from PubChem.
# TRAIL sens C8 – viability loss with TRAIL in NB7+C8 cells, primary screen, TRAIL sensitizer project, cell-based, ATPlite luminescence | AID 624354, 2012 | 1% of 360,000 active | inhibition (viability loss, TRAIL sensitization), % at 10 µM;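 active = compounds causing at least 50% loss of cell viability in the single-dose screen, relative to plate controls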
# NF-kB neuron act – activators of NF-kB expression in neurons, primary screen, cell-based, HTS | fold change at 12.5 µM | 1.6% of 190,000 active | human neuronal cells, NF-kB reporter expression; active compounds read high; in the data active = fold change above about 3.3
# FLuc inhib CS – firefly luciferase enzyme inhibitors, primary screen, artefact control for luciferase-based inhibitor screens, biochemical, luminescence, ATPLite; inhibition, % at 10 µM; 1.5% of 200,000 active; 10 min;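 active = inhibition above about 50% when tested at 10 µM, limit read from the data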
# Target sequence (P08659 whole entry, looked up): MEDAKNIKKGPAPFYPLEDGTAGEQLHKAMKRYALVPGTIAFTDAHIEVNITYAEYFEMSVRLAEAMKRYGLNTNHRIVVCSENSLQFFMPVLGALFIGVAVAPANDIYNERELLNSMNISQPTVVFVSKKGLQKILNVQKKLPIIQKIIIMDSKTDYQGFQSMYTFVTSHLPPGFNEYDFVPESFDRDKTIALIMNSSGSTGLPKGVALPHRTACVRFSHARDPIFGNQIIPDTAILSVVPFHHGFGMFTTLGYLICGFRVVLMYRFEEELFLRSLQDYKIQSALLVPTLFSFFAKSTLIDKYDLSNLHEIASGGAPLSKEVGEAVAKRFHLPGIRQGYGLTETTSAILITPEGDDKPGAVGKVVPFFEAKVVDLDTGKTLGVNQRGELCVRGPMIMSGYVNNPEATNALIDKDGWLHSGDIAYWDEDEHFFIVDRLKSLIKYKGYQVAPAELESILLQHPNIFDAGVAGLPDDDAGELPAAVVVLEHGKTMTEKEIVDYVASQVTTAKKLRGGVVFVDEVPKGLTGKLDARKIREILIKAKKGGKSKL
# PPC-1+TRAIL kill – compounds killing PPC-1 cancer cells with TRAIL present, primary screen, TRAIL potentiator project, ATPLite luminescence, uHTS; 0.41% of 220,000 active; cell killing (% activity), % at 4 µM or 5 µM; PPC-1 cells + TRAIL, ATPLite viability luminescence;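 active = cell killing above 50% in the first pass at 4 µM, then a duplicate retest at 5 µM averaging 50% or more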;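 note: plate controls were cells with TRAIL plus DMSO for no effect and medium-only wells lacking cells for full effect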
# APP 5'UTR act – activators of APP 5'UTR luciferase reporter, primary screen, SH-SY5Y cells | SH-SY5Y APP 5'UTR luciferase reporter, luminescence; zero percent = DMSO vehicle wells | 1% of 190,000 active | activation, % at 2 µM;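 active = activation above a set limit, based on mean plus 3 SD of controls, cut at about 140% in these data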
# FLuc stim CS – FLuc activators, initial screening, artefact control for FLuc-dependent activation tests, biochemical, ATPlite luminescence; 200,000 tested, under 10 active; ATPlite luciferase biochemical, 10 min; 0 = ATP-free wells, 1 = DMSO control; AID 1027, 2008; activation factor at 10 µM; Luciferin 4-monooxygenase (Photinus pyralis), P08659;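 active = luciferase activation factor, scaled between plate controls, of at least 2 with compound at 10 µM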
#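 Assay system: Luciferase/luciferin detection reagent, cell-free biochemical luciferase assay / Read-out: luciferase activation / Benchmarks: No-ATP low control, compound-free enzyme-plus-ATP high control / Medium: PBS buffer for ATP / Detection: luminescence measurement of luciferase light output / Schedule: 10 min at ambient temperature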
# * hit, by the source's call; . = no result shown. This is a sample that favours compounds with a hit; in the whole collection about 2.2% have one here.
SMILES,TRAIL sens C8,NF-kB neuron act,FLuc inhib CS,PPC-1+TRAIL kill,APP 5'UTR act,FLuc stim CS
CCn1cc(C2=NC(C(C)C)CO2)c2ccccc21 (stereo not given),1.7,1.12,-4.8,24.6,7.8,1
O=C(Nc1ccc2nc(-c3ccccc3)[nH]c2c1)c1cccs1,24.7,0.46,34.9,0.9,45.8,0.7
COC(=O)c1sccc1NC(=O)C1C2C=CC(C2)C1C(=O)O (stereo not given),2.8,1.45,-5.5,10.9,18.1,1.1
COc1cc2[nH]c(=O)c(C(=O)NCc3ccc(C)cc3)c(O)c2cc1OC,-8.2,.,.,.,.,.
CCOC(=O)c1c(C)nc(C)c(C(=O)OCC)c1-c1ccccc1,-17.2,1.02,-4.2,.,20.1,1
COc1ccc2c(C)c(Cl)c(=O)oc2c1,-8.4,1.17,-5.2,0.0,-6.4,1.1
CCOC(=O)CSc1nnc(NC(=O)c2ccco2)s1,20.5,.,.,.,.,.
O=C(NCc1ccccn1)[C@@H]1CCCN1C(=O)[C@@H]1CCCN1,1.4,.,.,.,.,.
CC(=O)NC12CC3CC(C1)CC(C(=O)OCC(=O)NC(=O)c1cccn1C)(C3)C2,15.9,1.08,-7.7,10.3,0.5,1.1
OCC1OC(n2cnc3c(=S)nc[nH]c32)CC1O (stereo not given),76.0*,.,.,.,.,.
COc1ccccc1C(=O)Nc1nc2ccc(S(C)(=O)=O)cc2s1,35.4,0.99,20.0,24.6,21.8,0.8
N/C(=N\OC(=O)c1cccc(Br)c1)c1ccncc1,1.9,.,38.7,14.8,38.6,0.6
COc1ccc(/C=C/c2nc3ccccc3c(=O)o2)cc1,74.8*,.,.,.,.,.
O=C1NC[C@H](CCCCN2CCN(Cc3ccccc3)C(=O)C2=O)N(CCC2CCCCC2)C1=O,4.6,.,.,.,.,.
Cc1cc(NC(=O)Nc2ccccc2F)ccc1Br,30.5,6.66*,29.0,-16.0,212.7*,0.7
Cc1ccc(/C(N)=N/OC(=O)c2ccc(F)cc2)cc1,74.1*,7.94*,68.0*,8.9,46.1,0.3
O=C(Nc1ccccc1)c1cn2ccccc2n1,58.4*,.,.,48.4,.,.
C=CCn1c(SCc2ccccc2)nc2scc(-c3ccc(C)o3)c2c1=O,-15.6,1.21,-4.2,14.8,-2.0,1
O=C(NCCc1ccccc1)c1noc2c1CCCCC2,-3.4,3.76*,8.4,6.0,100.5,0.9
COc1ccc(CNC(=O)CSc2nnc3c(n2)[nH]c2ccc(OC)cc23)cc1,-7.0,.,.,.,.,.
CCN1CCN(C2=C(NS(=O)(=O)c3ccc(C)cc3)C(=O)c3ccccc3C2=O)CC1,52.0*,.,.,.,.,.
COc1ccc(/C=N/Nc2nccnc2Cl)c(OC)c1,3.0,2.43,52.2*,16.3,25.9,0.5
CC(=O)n1cc(N(C(=O)CCl)c2ccccc2)c2ccccc21,95.1*,.,.,18.3,.,.
CCC(=O)N(C)CCc1cc2c(c(OC)c1/C=N/NC(=O)c1ccccc1O)OCO2,4.4,1.25,31.9,2.3,-6.7,0.7
Cc1csc(-c2ccc3cc(Cl)cc(Cl)c3n2)n1,1.2,.,.,.,.,.
SMILES,TRAIL sens C8,NF-kB neuron act,FLuc inhib CS,PPC-1+TRAIL kill,APP 5'UTR act,FLuc stim CS
Cn1c(CCNC(=O)c2ccco2)nc2cc(NC(=O)c3ccco3)ccc21,-1.1,1.52,18.2,11.2,30.6,0.8
OCCN1CCN(c2ncnc3c2ncn3[C@H]2CN(Cc3cccs3)C[C@@H](CO)O2)CC1,5.2,.,.,.,.,.
O=C(COC(=O)c1cccc(NC(=O)c2ccco2)c1)c1ccc(Br)cc1,-14.5,1.2,60.1*,-11.4,26.9,0.4
Cc1ccc(S(=O)(=O)N2C[C@H]3C(=O)C[C@@H](c4cccs4)N(S(=O)(=O)c4ccc(C)cc4)[C@H]3C[C@H]2c2ccccc2)cc1,7.0,.,.,.,.,.
Cc1ccc(O)c(NC(=O)c2noc3c2CCCCC3)c1,11.5,9.75*,65.3*,44.6,211.5*,0.3
CCOc1ccc(NC(=O)COc2ccccc2)c([N+](=O)[O-])c1,31.0,4.06*,58.9*,22.5,78.4,0.4
COc1cccc2sc3cc(C#CC4(O)CCCCC4)ccc3c(=O)c12,47.9,.,.,.,.,.
CSc1ccc(/C=N/NC(=O)c2ccc(C)c(C)c2)cc1,-3.9,1.61,8.1,3.6,-8.1,0.9
COc1ccc(/C=N/Nc2cc(N(C)C)nc(N(C)C)n2)cc1,27.6,0.96,-2.4,2.2,1.4,1
COc1ccc(NC(=O)Nc2cccs2)cc1Cl,21.4,1.62,57.9*,-2.6,74.7,0.4
O=C(Nc1nnc(/N=C/c2ccco2)s1)c1ccc(F)cc1,49.7*,1.25,39.0,-1.2,4.7,0.6
O=c1c2c([nH]n1-c1ccccc1)C[C@@H](C1CCCCC1)O[C@H]2c1ccc(F)cc1,-8.8,.,.,.,.,.
OCc1cn(-c2ccccc2)nc1-c1ccco1,1.0,2.17,30.7,9.3,7.5,0.7
O=c1c(Cl)c(NCCCO)cnn1-c1nc2ccccc2[nH]1,5.1,2.71,37.6,19.0,1.9,0.6
CC1CC(C)(C)Nc2ccc(OC(=O)c3ccco3)cc21 (stereo not given),34.1,2.21,60.4*,11.6,-30.1,0.4
O=C(Nc1ccccc1C(=O)Nc1ccc(Br)cn1)c1ccccc1Cl,-5.1,.,.,.,.,.
CCOC(=O)C1=CCC(c2cccc(C)c2)N(S(=O)(=O)c2ccc(C)cc2)C1 (stereo not given),-11.6,.,.,.,.,.
O=C(Nc1cccc(-n2cnnn2)c1)c1ccc(C(F)(F)F)cc1,49.3*,.,.,.,.,.
CCn1c(O)c(/C=C2\C=Nc3ccccc32)sc1=O,5.6,3.06,5.4,23.9,154.2*,0.9
O=C(Nc1ccc2nc(-c3ccco3)[nH]c2c1)c1cccs1,55.4*,1.1,76.6*,26.4,48.4,0.2
CCOC(=O)c1c(C)oc2c(F)c(F)c(F)c(F)c2c1=O,94.0*,1.33,-4.8,21.1,.,1
FC(F)C(F)(F)C(F)(F)C(F)(F)c1cc(-c2ccccc2)n[nH]1,20.0,5.07*,-7.7,12.2,24.9,1.1
COCCn1c(C)cc(C(=O)COC(=O)c2ccc(Cl)c(S(N)(=O)=O)c2)c1C,61.6*,.,.,.,.,.
Cc1cc(C(F)(F)F)c(C#N)c(SCC(=O)Nc2nc3ccccc3s2)n1,44.3,0.77,5.4,11.3,180.1*,0.9
O=C(C[C@H]1CC[C@H]2[C@@H](COC[C@H](O)CN2Cc2ccccc2)O1)NCCCN1CCOCC1,-18.5,.,.,.,.,.
O=C(Nc1ccc2c(c1)OCO2)C1Cc2c(-c3ccccc3Oc3ccccc3)ccnc2O1 (stereo not given),6.4,.,.,.,.,.
CC(=O)N(/N=C1\Sc2ccccc2C1=O)c1cccc(C)c1,2.9,7.08*,25.9,8.3,136.2*,0.7
